Source: ChEMBL document CHEMBL2380219, “Physalin A induces apoptotic cell death and protective autophagy in HT1080 human fibrosarcoma cells” (J Nat Prod, 2013)

Assays:
PBMC = experiment: Cytotoxicity against human PBMC at 40 to 80 uM after 24 to 48 hrs by MTT assay; format: cell-based
How it was run: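 hPBMC from fresh blood of three healthy male volunteers, isolated on Ficoll-Hypaque (1.077 g/mL) at 900g for 30 min and washed, then seeded in complete RPMI-1640. Exposed to 10–80 μM for 24 and 48 h, with DMSO below 0.05%. MTT was read at 492 nm after formazan in DMSO. Inhibition % = (control−sample)/(control−blank)×100; mean ± SD, three independent experiments.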

HT-1080 = experiment: Cytotoxicity against human HT1080 cells assessed as growth inhibition after 24 hrs by MTT assay; format: functional, cell-based; conditions: HT-1080, 24 h

| Compound | Activity (PBMC) | IC50 (HT-1080) [µM] |
| --- | --- | --- |
| O=c1[nH]cc(F)c(=O)[nH]1 [FLUOROURACIL] | Non-toxic | 70.8 |
| CC(=O)O[C@H]1C(=O)[C@@]2(C)[C@H]([C@H](OC(=O)c3ccccc3)[C@]3(O)C[C@H](OC(=O)[C@H](O)[C@@H](NC(=O)c4ccccc4)c4ccccc4)C(C)=C1C3(C)C)[C@]1(OC(C)=O)CO[C@@H]1C[C@@H]2O [PACLITAXEL] | Non-toxic | 6 |
